Test results from ChEMBL document CHEMBL5653608 (Br J Pharmacol, 2011).
The source made the active and inactive calls. The calls are words filed in the database; no cut-off is given here.

Legend:
[1] = molecular target: T1, Prostaglandin E2 receptor EP1 subtype (Homo sapiens, UniProt P34995); assay: Antagonist activity at human EP1 receptor expressed in CHO cells assessed as increase in cAMP level incubated for 30 mins followed by agonist addition measured after 90 mins; assay type: functional, cell-based
T1 sequence (P34995 whole entry): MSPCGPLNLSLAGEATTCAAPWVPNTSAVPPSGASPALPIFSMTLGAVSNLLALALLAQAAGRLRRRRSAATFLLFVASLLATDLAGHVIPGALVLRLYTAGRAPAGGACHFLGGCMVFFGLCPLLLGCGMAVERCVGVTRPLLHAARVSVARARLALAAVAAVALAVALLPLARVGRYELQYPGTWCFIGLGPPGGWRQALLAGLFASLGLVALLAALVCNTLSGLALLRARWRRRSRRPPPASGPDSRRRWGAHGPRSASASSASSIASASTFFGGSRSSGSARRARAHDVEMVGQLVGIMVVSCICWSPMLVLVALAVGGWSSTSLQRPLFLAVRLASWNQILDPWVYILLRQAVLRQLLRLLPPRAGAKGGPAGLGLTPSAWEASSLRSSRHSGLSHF

[2] = molecular target: T1, Prostaglandin E2 receptor EP1 subtype; assay: Agonist activity at human EP1 receptor expressed in CHO cells incubated for 30 mins; assay type: functional, cell-based
[3] = molecular target: T2, Prostaglandin E2 receptor EP3 subtype (Homo sapiens, UniProt P43115); assay: Antagonist activity at human EP3 receptor expressed in CHO cells assessed as increase in cAMP level incubated for 30 mins followed by agonist addition measured after 90 mins; assay type: functional, cell-based
T2 sequence (P43115 whole entry): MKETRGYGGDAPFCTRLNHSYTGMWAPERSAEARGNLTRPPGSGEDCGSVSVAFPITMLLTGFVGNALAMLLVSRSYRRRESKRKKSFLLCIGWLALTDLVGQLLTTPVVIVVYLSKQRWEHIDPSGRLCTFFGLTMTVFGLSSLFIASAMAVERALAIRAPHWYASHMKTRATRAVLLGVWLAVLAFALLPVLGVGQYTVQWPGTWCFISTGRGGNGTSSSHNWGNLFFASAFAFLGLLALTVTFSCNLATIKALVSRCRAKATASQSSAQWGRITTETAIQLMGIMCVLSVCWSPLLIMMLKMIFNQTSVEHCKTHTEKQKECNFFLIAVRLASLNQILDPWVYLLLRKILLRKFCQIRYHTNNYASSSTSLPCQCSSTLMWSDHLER

[4] = molecular target: T2, Prostaglandin E2 receptor EP3 subtype; assay: Agonist activity at human EP3 receptor expressed in CHO cells incubated for 30 mins; assay type: functional, cell-based
[5] = molecular target: Prostaglandin E2 receptor EP4 subtype (Homo sapiens, UniProt P35408); assay: Agonist activity at human EP4 receptor expressed in CHO cells incubated for 30 mins; assay type: functional, cell-based
Summary of the method: (§1)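 Reporter CHO cells (CRE β-lactamase host) stably expressing the human receptor, suspended in DMEM at 1 × 10^6 cells/mL. Compound in PBS/DMSO/pluronic buffer, preincubated with cells for 30 min at 37°C. In antagonist mode, agonist was then added for 90 min at 37°C; agonist mode used buffer instead. Cells were lysed by freezing, and cAMP was read by DiscoveRx enzyme-fragment luminescence after 4–20 h. Four-parameter logistic fit.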

[6] = molecular target: T3, Prostaglandin D2 receptor (Homo sapiens, UniProt Q13258); assay: Antagonist activity at human DP1 receptor expressed in CHO cells incubated for 30 mins followed by agonist addition measured after 90 mins; assay type: functional, cell-based; summary of the method: as §1
T3 sequence (Q13258 whole entry): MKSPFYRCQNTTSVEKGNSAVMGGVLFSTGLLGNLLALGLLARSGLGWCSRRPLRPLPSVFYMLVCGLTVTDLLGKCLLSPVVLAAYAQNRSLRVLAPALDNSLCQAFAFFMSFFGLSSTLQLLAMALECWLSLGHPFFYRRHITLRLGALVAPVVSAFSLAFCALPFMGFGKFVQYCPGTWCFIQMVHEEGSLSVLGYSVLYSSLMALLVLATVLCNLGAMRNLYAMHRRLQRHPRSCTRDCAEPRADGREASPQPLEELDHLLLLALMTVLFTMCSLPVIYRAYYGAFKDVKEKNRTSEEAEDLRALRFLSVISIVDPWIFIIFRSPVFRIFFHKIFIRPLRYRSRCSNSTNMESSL

[7] = molecular target: T4, Prostaglandin D2 receptor 2 (Homo sapiens, UniProt Q9Y5Y4); assay: Antagonist activity at human CRTH2 receptor incubated for 30 mins followed by agonist addition measured after 90 mins; assay type: functional
T4 sequence (Q9Y5Y4 whole entry): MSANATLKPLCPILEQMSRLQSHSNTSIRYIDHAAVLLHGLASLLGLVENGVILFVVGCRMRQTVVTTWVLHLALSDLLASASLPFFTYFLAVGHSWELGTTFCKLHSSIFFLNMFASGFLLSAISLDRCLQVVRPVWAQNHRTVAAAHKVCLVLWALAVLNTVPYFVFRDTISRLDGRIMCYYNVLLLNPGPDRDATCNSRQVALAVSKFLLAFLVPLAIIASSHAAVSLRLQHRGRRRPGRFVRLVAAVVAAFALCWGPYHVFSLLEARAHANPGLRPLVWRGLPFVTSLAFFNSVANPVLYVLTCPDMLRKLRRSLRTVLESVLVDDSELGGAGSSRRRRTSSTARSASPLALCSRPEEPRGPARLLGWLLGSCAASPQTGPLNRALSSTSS
Summary of the method: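 CHO reporter cells expressing human CRTH2, run in the DiscoveRx cAMP format. Compound preincubated with cells for 30 min at 37°C, then cells were stimulated with 8 µM forskolin plus agonist for 90 min at 37°C. Cells were lysed at −80°C and cAMP was read by luminescence. IC50 from an unconstrained four-parameter logistic fit.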

Prostacyclin receptor = Prostacyclin receptor (Homo sapiens, UniProt P43119); assay: Displacement of [3H]-Iloprost from human IP receptor assessed as inhibition constant incubated for 2 hrs by TopCount NXT counter based analysis
Summary of the method: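 Radioligand displacement with [3H]iloprost (20 µL of a 100 nM stock), using HEK membranes expressing human IP (10 µg per well). Buffer was 10 mM HEPES, 10 mM MgCl2, 1 mM EDTA, pH 7.4, with top concentration 10 µM. Nonspecific binding was defined with 10 µM carbacyclin. Incubated 2 h at room temperature with shaking, then filtered on GF/B, washed cold and counted by scintillation. FP, TP and LTB4 assays were run externally.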

[8] = molecular target: Prostaglandin F2-alpha receptor (Homo sapiens, UniProt P43088); assay: Displacement of [3H]-Iloprost from human FP receptor assessed as inhibition constant incubated for 2 hrs by TopCount NXT counter based analysis
Thromboxane A2 receptor = molecular target: T5, Thromboxane A2 receptor (Homo sapiens, UniProt P21731); assay: Displacement of [3H]-Iloprost from human TP receptor assessed as inhibition constant incubated for 2 hrs by TopCount NXT counter based analysis
T5 sequence (P21731 whole entry): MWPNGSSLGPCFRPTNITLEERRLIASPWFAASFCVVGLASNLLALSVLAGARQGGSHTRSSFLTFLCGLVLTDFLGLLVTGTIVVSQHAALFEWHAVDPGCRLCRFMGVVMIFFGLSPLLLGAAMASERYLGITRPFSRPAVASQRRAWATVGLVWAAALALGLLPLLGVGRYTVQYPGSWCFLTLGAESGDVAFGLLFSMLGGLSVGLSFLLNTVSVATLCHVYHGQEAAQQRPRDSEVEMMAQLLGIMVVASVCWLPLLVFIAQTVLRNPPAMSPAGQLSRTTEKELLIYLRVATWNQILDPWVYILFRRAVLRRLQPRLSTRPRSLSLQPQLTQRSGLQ

[9] = Displacement of [3H]-Iloprost from human LTB4 receptor assessed as inhibition constant incubated for 2 hrs by TopCount NXT counter based analysis
[10] = Inhibition of EFS-induced contraction of human myometrium assessed as butaprost IC50 at 10 nM incubated for 60 mins (reference value: 27.8 nM); assay type: functional, tissue-based
Summary of the method: (§2)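 Human myometrial strips (donors aged 24–76) in a 15 mL Krebs bath at 37°C, under EFS at 15 V, 1.5 ms pulses, 10 s every 100 s, at a submaximal 15 Hz. Antagonist (10 or 100 nM) or vehicle was equilibrated for 60 min. Cumulative butaprost (0.1 nM–10 µM) or PGE2 (0.1 nM–3 µM) was given for at least five EFS responses per concentration. pKB was calculated from same-donor concentration ratios.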

[11] = Inhibition of EFS-induced contraction of human myometrium assessed as butaprost IC50 at 100 nM incubated for 60 mins (reference value: 27.8 nM); assay type: functional, tissue-based; summary of the method: as §2
[12] = molecular target: Prostaglandin E2 receptor EP2 subtype (Canis lupus familiaris) (UniProt Q9XT82); assay: Binding affinity to dog bronchiole EP2 receptor assessed as equilibrium binding constant incubated for 30 mins followed by agonist addition measured after 90 mins; assay type: tissue-based; details: filed as antagonist, time 120.0 min
[13] = molecular target: Prostaglandin E2 receptor EP2 subtype (Mus musculus) (UniProt Q62053); assay: Binding affinity to mouse trachea EP2 receptor assessed as equilibrium binding constant incubated for 30 mins followed by agonist addition measured after 90 mins; assay type: tissue-based; details: filed as antagonist, time 120.0 min
Canis lupus familiaris = organism: Canis lupus familiaris; assay: Induction of relaxation in PGE2-induced carbachol pre-contracted rings of Beagle dog bronchioles at 3 to 100 nM incubated for 1 hr; assay type: functional, tissue-based; details: Bronchiole, dose 3-100 nM
Summary of the method: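 Beagle bronchiole rings held at 1 g tension in Krebs at 37°C (with propranolol and phentolamine), primed with 80 mM KCl. Rings were precontracted with 1 µM carbachol, then antagonist (3–100 nM) or vehicle was equilibrated for 1 h. Cumulative PGE2 relaxation curves followed, with final 10 µM nifedipine defining maximal relaxation. KB by the Lew and Angus method.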

[14] = Induction of relaxation in PGE2-induced carbachol pre-contracted C57BL/6 mouse trachea incubated for 30 mins; assay type: functional, tissue-based
Summary of the method: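 Male C57BL/6 tracheal rings at 0.35 g tension in Krebs (95% O2/5% CO2, 37°C). Rings were precontracted with 10 µM carbachol before cumulative half-log PGE2 (0.1 nM–30 µM). Curves were repeated in the same ring after 30 min with 3 nM antagonist or DMSO, and 10 µM forskolin set maximal relaxation. pKB = log(CR−1) − log[B].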

[15] = Induction of relaxation in PGE2-induced carbachol pre-contracted C57BL/6 mouse trachea at 1 to 3 uM incubated for 30 mins relative to control (reference value: 11 +/- 3.2%); assay type: functional; parameters: scale not given: the % may be the effect or the level left; details: dose 1-3 µM, 0.5 h
[16] = Induction of relaxation in PGE2-induced carbachol pre-contracted C57BL/6 mouse trachea at 100 nM incubated for 30 mins relative to control (reference value: 11 +/- 3.2%); assay type: functional; parameters: scale not given: the % may be the effect or the level left; details: 0.5 h
Rattus norvegicus [17] = assay: Effect on butaprost induced cutaneous blood flow in po dosed Sprague-Dawley rat measured upto 95 mins; assay type: functional, organism-based; details: dose 1-10 mg/kg
Summary of the method: (§3)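 Sprague Dawley rats (442–515 g) dosed orally with compound or vehicle (0.5% methylcellulose/0.1% Tween 80, 1 mL/kg). About 1 h 25 min later rats were placed under isoflurane and the abdomen shaved. Baseline laser Doppler scans were taken every 5 min for 35 min. Then 10 µL s.c. PGE2 (3 µg/mL) or butaprost (30 µg/mL) was injected, and scanning continued 60 min. Responses were vehicle-subtracted and normalized to the final three baselines. Peak and AUC0–60 were calculated.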

Rattus norvegicus [18] = assay: Effect on butaprost-induced cutaneous blood flow in Sprague-Dawley rat assessed as reduction in mean cutaneous blood flow peak response at 10 mg/kg, po measured upto 95 mins; assay type: functional; parameters: scale not given: the % may be the effect or the level left; details: 1.583 h; summary of the method: as §3
Rattus norvegicus [19] = assay: Effect on butaprost-induced cutaneous blood flow in Sprague-Dawley rat assessed as reduction in mean cutaneous blood flow peak response by measuring AUC(0 to 60 mins) at 10 mg/kg, po measured upto 95 mins; assay type: functional; parameters: scale not given: the % may be the effect or the level left; details: 1.583 h; summary of the method: as §3
[20] = Free plasma concentration in Sprague-Dawley rat at 1 to 10 mg/kg, po measured after 1.5 hrs; assay type: ADME, organism-based; details: in vivo, dose 1-10 mg/kg
[21] = Free plasma concentration in Sprague-Dawley rat at 1 to 10 mg/kg, po measured after 3 hrs; assay type: ADME, organism-based; details: in vivo, dose 1-10 mg/kg
[22] = Clearance in Sprague-Dawley rat at 1 mg/kg, po; assay type: ADME, organism-based; details: in vivo
[23] = Volume of distribution in Sprague-Dawley rat at 1 mg/kg, po; assay type: ADME, organism-based; details: in vivo
[24] = Terminal half life in Sprague-Dawley rat at 1 mg/kg, po; assay type: ADME, organism-based; details: in vivo, read-out: beta t1/2 (converted)
[25] = Oral bioavailability in Sprague-Dawley rat at 1 mg/kg; assay type: ADME, organism-based; details: in vivo
Mus musculus = organism: Mus musculus; assay: Induction of relaxation in PGE2-induced carbachol pre-contracted C57BL/6 mouse trachea at 1 to 3 nM incubated for 30 mins; details: dose 1-3 nM

Prostaglandin E2 receptor EP4 subtype, sequence (P35408 whole entry, the tested form may be a part): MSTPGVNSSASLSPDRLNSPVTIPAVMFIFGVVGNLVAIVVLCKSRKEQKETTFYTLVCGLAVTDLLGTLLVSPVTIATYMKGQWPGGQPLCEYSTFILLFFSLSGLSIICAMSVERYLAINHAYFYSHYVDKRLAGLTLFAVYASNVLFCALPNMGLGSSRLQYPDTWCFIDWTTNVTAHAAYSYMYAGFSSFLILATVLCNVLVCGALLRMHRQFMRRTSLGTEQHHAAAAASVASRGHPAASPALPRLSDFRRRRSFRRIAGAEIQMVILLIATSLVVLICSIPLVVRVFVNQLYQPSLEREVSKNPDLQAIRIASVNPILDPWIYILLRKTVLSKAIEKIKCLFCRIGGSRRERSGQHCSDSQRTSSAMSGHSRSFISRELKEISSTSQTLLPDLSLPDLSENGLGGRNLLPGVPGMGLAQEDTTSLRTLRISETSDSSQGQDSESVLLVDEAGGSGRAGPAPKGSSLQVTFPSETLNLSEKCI
Prostaglandin F2-alpha receptor, sequence (P43088 whole entry): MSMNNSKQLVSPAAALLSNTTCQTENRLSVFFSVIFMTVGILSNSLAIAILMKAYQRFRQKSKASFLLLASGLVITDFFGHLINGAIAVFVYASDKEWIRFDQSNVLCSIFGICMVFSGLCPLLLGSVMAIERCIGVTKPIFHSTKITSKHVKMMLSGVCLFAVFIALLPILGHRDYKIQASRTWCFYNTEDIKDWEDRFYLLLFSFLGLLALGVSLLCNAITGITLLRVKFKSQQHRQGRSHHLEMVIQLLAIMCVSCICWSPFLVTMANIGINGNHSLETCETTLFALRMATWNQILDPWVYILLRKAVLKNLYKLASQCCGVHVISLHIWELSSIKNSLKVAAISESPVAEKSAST
Prostaglandin E2 receptor EP2 subtype (Mus musculus), sequence (Q62053 whole entry): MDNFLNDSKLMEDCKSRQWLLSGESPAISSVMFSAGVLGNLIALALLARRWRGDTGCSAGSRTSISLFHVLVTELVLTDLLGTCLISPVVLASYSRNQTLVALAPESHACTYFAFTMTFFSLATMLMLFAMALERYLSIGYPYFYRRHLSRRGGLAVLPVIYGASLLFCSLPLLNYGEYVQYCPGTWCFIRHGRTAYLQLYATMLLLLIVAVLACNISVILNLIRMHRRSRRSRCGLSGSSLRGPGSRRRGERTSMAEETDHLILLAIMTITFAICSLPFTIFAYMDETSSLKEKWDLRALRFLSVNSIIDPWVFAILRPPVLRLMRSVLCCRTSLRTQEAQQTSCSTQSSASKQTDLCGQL
Prostaglandin E2 receptor EP2 subtype (Canis lupus familiaris), sequence (Q9XT82 whole entry): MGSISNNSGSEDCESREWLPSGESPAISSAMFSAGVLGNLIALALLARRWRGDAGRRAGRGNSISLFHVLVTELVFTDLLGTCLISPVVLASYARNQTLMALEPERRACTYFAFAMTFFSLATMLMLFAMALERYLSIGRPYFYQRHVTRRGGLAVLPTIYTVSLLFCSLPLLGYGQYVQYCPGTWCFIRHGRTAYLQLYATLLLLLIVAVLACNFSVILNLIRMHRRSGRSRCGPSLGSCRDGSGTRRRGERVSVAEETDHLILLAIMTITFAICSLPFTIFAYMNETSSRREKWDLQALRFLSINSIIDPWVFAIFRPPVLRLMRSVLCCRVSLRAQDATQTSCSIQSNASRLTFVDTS
Prostacyclin receptor, sequence (P43119 whole entry): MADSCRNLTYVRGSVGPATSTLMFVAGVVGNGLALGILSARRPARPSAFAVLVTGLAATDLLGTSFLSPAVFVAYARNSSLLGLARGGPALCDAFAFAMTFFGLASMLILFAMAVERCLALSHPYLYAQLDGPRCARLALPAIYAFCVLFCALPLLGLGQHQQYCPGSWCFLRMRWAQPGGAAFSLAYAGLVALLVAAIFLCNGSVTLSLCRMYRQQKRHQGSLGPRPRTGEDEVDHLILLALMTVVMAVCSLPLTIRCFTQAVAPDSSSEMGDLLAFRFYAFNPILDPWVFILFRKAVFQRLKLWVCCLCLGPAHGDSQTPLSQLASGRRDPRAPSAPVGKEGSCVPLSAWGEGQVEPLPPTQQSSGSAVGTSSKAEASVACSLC

## COc1ccc2cc(OCC3(C(=O)O)CN(C(=O)c4ccc(F)cc4)C3)ccc2c1 [PF-04418948]
[1]
  IC50: > 10 µM
[2]
  EC50: > 10 µM
[3]
  IC50: > 10 µM
[4]
  EC50: > 10 µM
[5]
  EC50: > 33.3 µM
[6]
  IC50: > 32.8 µM
[7]
  IC50: 32 µM
Prostacyclin receptor
  Ki: > 10 µM
[8]
  Ki: > 10 µM
Thromboxane A2 receptor
  Ki: > 10 µM
[9]
  Ki: 4.8 µM
[10]
  IC50: 0.054 µM
[11]
  IC50: 0.353 µM
[12]
  Kb: 0.0025 µM
[13]
  Kb: 0.0013 µM
Canis lupus familiaris
  Activity: Active
[14]
  IC50: 0.0027 µM
[15]
  Activity: 73.5%
[16]
  Activity: 106.8%
Rattus norvegicus [17]
  Activity: Dose-Dependent Effect
Rattus norvegicus [18]
  Activity: 41%
Rattus norvegicus [19]
  Activity: 61%
[20]
  Cp(f): 170 nM
[21]
  Cp(f): 94 nM
[22]
  CL/F: 0.3 mL/min/kg
[23]
  Vd: 0.1 L/kg
[24]
  half-life: 8.8 h
[25]
  bioavailability: 78%
Mus musculus
  Activity: Active
